GRK2 inh – inhibitors of human GRK2 displacing RNA aptamer; AID 488847; hit rate 0.59% among 330,000; bead flow cytometry, FAM-aptamer displacement from GRK2; P25098; inhibition of aptamer binding, % at 10 µM;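 active = inhibition of aptamer binding above 40%, roughly 3 SD of noise, on plates passing a quality check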;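 also: median bead fluorescence of bound FAM aptamer so fluorescent compounds give negative values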
NadD inh – NadD (S. aureus) enzyme inhibition. inhibition, % at 20 µM. hit rate 0.78% among 360,000. purified NadD enzyme, colorimetric absorbance read-out; in the data active = inhibition above about 26%
SENP1 FRET inh – inhibitors of human SENP1 SUMO protease catalytic domain; Q9P0U3; recombinant SENP1 catalytic domain, CyPet-SUMO1-YPet FRET cleavage; inhibition, % at 10 µM; hit rate 0.21% among 360,000;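 active = inhibition at least 30% at 10 µM, raw YFP signal under a set limit, fluorescence ratio 0.5 to 1.5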;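 also: 0% = enzyme with DMSO and 100% = no enzyme wells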
Target sequence (Q9P0U3 419-644 limits assumed): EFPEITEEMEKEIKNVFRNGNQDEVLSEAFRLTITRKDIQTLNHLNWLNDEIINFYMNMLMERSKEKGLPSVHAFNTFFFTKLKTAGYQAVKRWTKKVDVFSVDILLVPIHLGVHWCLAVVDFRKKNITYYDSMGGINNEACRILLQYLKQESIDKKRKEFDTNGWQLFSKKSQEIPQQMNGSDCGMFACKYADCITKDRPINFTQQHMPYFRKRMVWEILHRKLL
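Assay system: hSENP1 catalytic domain, recombinant. Amount: SENP1 enzyme, 20 pM final. Schedule: 50 min reaction, RT, dark. Technique: FRET, CFP and YFP emission. Control set: no-enzyme wells low, DMSO-plus-enzyme wells high control.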
B2AR ag – agonists of human beta-2 adrenergic receptor inducing internalization; P07550; hit rate 0.43% among 340,000; response, % (concentration not given with the values); AID 504454; Am2.2-beta2AR cells, FAP receptor internalization, flow cytometry;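 active = response above a set limit, near 3 SD of response in nonfluorescent compounds, cut at about 42% in these data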
Target sequence (P07550 whole entry, looked up): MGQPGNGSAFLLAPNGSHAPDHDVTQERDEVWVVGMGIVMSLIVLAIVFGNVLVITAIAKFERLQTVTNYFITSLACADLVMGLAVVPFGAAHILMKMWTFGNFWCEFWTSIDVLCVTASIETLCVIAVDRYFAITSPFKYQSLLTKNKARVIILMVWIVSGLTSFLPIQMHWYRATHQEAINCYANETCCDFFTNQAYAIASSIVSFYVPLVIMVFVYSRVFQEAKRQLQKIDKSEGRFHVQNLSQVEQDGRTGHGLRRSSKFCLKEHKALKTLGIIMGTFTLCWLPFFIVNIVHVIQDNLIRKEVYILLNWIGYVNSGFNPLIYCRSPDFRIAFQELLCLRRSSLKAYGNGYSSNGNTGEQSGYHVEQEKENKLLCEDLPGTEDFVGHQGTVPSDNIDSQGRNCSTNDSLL
ABHD5 PLIN5 PPI – inhibitors of human ABHD5-perilipin-5 interaction | Q00G26+Q8WTS1 | Split G. princeps luciferase complementation, luminescence, 4 h | inhibition, % at 4 µM | hit rate 0.78% among 360,000;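 active = inhibition above the mean inhibition across every tested compound plus 3 SD, cut at about 22% in these data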;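 also: 0% = DMSO only wells and the 100% control is not disclosed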
ABHD5-PLIN5 conf – confirmation of human ABHD5-PLIN5 interaction inhibitors. shares compounds with ABHD5 PLIN5 PPI. biochemical ABHD5-PLIN5 interaction, luminescence. inhibition, % at 4 µM. hit rate 67% among 2,200; in the data active = inhibition above about 23%;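 also: 0% = DMSO vehicle wells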
HNF4 split-luc – active in HNF4 split-luciferase counter-screen for ABHD5-PLIN5 inhibitors; hit rate 77% among 2,200; shares compounds with ABHD5 PLIN5 PPI; AID 651674; HNF4 dimerization, luminescence, biochemical; inhibition, % at 4 µM;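 active = mean inhibition across replicate wells exceeding the computed hit threshold, cut at about 13% in these data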;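 also: light from luciferase halves that rejoin when HNF4 fusion proteins dimerize; 0% = DMSO only wells and the 100% control is not given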
Starred values were filed as active, the others as inactive. An excerpt weighted towards active compounds, which were near 2.5% of everything screened.

`CC(OC(=O)/C=C/c1cccs1)C(=O)Nc1ccc(S(N)(=O)=O)cc1` (stereo not drawn) gave GRK2 inh 0, NadD inh -10, SENP1 FRET inh 6, B2AR ag -16 and ABHD5 PLIN5 PPI -4.
Screening CC(C)(C)C1CCN2CCCC(c3ccc([N+](=O)[O-])cc3)(C1)C21OCCO1 (stereo not drawn) returned NadD inh 2, SENP1 FRET inh -1 and ABHD5 PLIN5 PPI -15.
Screening COC(=O)c1cc(C)nc2c1C(=O)C(=O)C=C2N1CCOCC1 returned GRK2 inh 14, NadD inh 7, SENP1 FRET inh 9, B2AR ag 61*, ABHD5 PLIN5 PPI 39*, ABHD5-PLIN5 conf 73* and HNF4 split-luc 53*.
O=[N+]([O-])c1cc(S(=O)(=O)N2CCOCC2)ccc1OCc1ccccc1C(F)(F)F was read as NadD inh -2, SENP1 FRET inh 1, B2AR ag -9 and ABHD5 PLIN5 PPI -6.
`CC(C)NC(=O)/C(C#N)=C/c1cccc(NC(=O)c2ccccc2Cl)c1` gave GRK2 inh 0, NadD inh -7, SENP1 FRET inh -2, B2AR ag 28, ABHD5 PLIN5 PPI 28*, ABHD5-PLIN5 conf 65* and HNF4 split-luc 57*.
For O=C(NCC(c1ccco1)N1CCCC1)c1ccccc1Sc1ccc(C(F)(F)F)cc1[N+](=O)[O-] (stereo not drawn) the results were GRK2 inh 0, NadD inh -1, SENP1 FRET inh -3, B2AR ag -4 and ABHD5 PLIN5 PPI 0.
Screening CC1CN(C(=O)/C=C/c2ccc(SC(F)F)cc2)CC(C)O1 (stereo not drawn) returned GRK2 inh 2, NadD inh -6, SENP1 FRET inh 1, B2AR ag -3 and ABHD5 PLIN5 PPI -3.
COc1ccc(S(=O)(=O)N2CCN(C)CC2c2ccccc2)cc1OC (stereo not drawn) was read as NadD inh -4, SENP1 FRET inh 3, B2AR ag -5 and ABHD5 PLIN5 PPI -4.
For COc1ccc(CNC(=O)C[C@H]2C[C@H](C(=O)N3CCOCC3)[C@@]3(CCC4CCCC4)c4[nH]c5cc(-c6ccco6)ccc5c4CCN3C2=O)cc1OC the results were GRK2 inh 2, NadD inh -1, SENP1 FRET inh -28, B2AR ag 9, ABHD5 PLIN5 PPI 29*, ABHD5-PLIN5 conf 16 and HNF4 split-luc 13*.
CC(=O)N1CCOc2ccc(S(=O)(=O)NC[C@H]3O[C@@H](n4cnc5c(N)ncnc54)[C@H](O)[C@@H]3O)cc21 was read as GRK2 inh 0, NadD inh 1, SENP1 FRET inh 2, B2AR ag -4 and ABHD5 PLIN5 PPI -2.
Screening Cc1ccc(C(C[N+](=O)[O-])c2c(N)n(C)c(=O)n(C)c2=O)cc1 (stereo not drawn) returned GRK2 inh 1, NadD inh -3, SENP1 FRET inh -1, B2AR ag 10, ABHD5 PLIN5 PPI 32*, ABHD5-PLIN5 conf 36* and HNF4 split-luc 44*.
C#CCN(C[C@@H]1[C@@H](OC(=O)NCc2ccccc2F)[C@@H](OC(=O)NCc2ccccc2F)Cn2c(=O)ccc(=O)n21)S(=O)(=O)c1ccc(C)cc1 was read as NadD inh 7, SENP1 FRET inh -1, ABHD5 PLIN5 PPI 40*, ABHD5-PLIN5 conf 58* and HNF4 split-luc 27*.
O=C(/C=C/c1cccc([N+](=O)[O-])c1)c1cccs1 was read as GRK2 inh 1, NadD inh -3, SENP1 FRET inh 1, B2AR ag 15, ABHD5 PLIN5 PPI 74*, ABHD5-PLIN5 conf 97* and HNF4 split-luc 102*.
COc1ccc(OC)c2sc(NC(=O)C3=COCCO3)nc12 was read as GRK2 inh 3, NadD inh -2, SENP1 FRET inh 1, B2AR ag -15, ABHD5 PLIN5 PPI 38*, ABHD5-PLIN5 conf 11 and HNF4 split-luc 4.
For Cc1cc(C)c2nc(N(CCCN(C)C)C(=O)c3ccc4c(c3)OCCO4)sc2c1 the results were GRK2 inh 0, NadD inh -3, SENP1 FRET inh 2, B2AR ag 19, ABHD5 PLIN5 PPI 27*, ABHD5-PLIN5 conf 19 and HNF4 split-luc 3.
Screening O=c1[nH]c(Cc2ccc(Cl)cc2)nc2ccccc12 returned GRK2 inh 4, NadD inh 7, SENP1 FRET inh 1, B2AR ag -3 and ABHD5 PLIN5 PPI 3.
`Cc1cnc(C(=O)OCC(=O)NCc2cccc(Cl)c2)cn1` gave GRK2 inh 0, NadD inh -4, SENP1 FRET inh -1, B2AR ag 1 and ABHD5 PLIN5 PPI 1.
For CCN1CCC(O)(/C=C/c2ccc(C(C)C)cc2)C(C(=O)/C=C/c2ccc(C(C)C)cc2)C1 (stereo not drawn) the results were NadD inh 10, SENP1 FRET inh 1, B2AR ag 39, ABHD5 PLIN5 PPI 67*, ABHD5-PLIN5 conf 78* and HNF4 split-luc 79*.
CN(C(=O)COC(=O)c1ccc(Cl)s1)C1(C#N)CCCCC1 was read as NadD inh -6, SENP1 FRET inh 1, B2AR ag 6 and ABHD5 PLIN5 PPI 9.
C#CCOCCOCCOCCNc1nc(N2CCN(C(=O)CCCCCCCCCCNC(=O)[C@H](CCCCN)n3cc(CCO)nn3)CC2)nc(N2CCN(C(=O)CCCCCCCCCCNC(=O)[C@H](CCCCN)n3cc(C[C@@H](C)CC)nn3)CC2)n1 was read as GRK2 inh 0.
O=S(=O)(NCc1nnc2ccccn12)c1ccc(F)cc1 was read as NadD inh 0, SENP1 FRET inh 1, B2AR ag 1 and ABHD5 PLIN5 PPI 8.
`Cc1ccc2c(c1)-c1c(ssc1=S)C(C)(C)N2C(=O)c1ccco1` gave GRK2 inh 1, NadD inh 16, SENP1 FRET inh -1, B2AR ag -2 and ABHD5 PLIN5 PPI -11.
For C#CCN(C[C@@H]1[C@@H](OC(=O)NC2CCCC2)[C@@H](OC(=O)NC2CCCC2)Cn2c(=O)ccc(=O)n21)S(=O)(=O)c1ccc(C)cc1 the results were NadD inh 1, SENP1 FRET inh 0, ABHD5 PLIN5 PPI 38*, ABHD5-PLIN5 conf 64* and HNF4 split-luc 24*.
Screening CC(=O)c1c(C)[nH]c(C(=O)OCC(=O)Nc2ccc3c(c2)OCCO3)c1C returned GRK2 inh 5, NadD inh -2, SENP1 FRET inh 2, B2AR ag 3 and ABHD5 PLIN5 PPI 5.
For Cc1ccc(-c2csc(NC(=O)c3ccc(-c4ccccc4)cc3)n2)o1 the results were GRK2 inh 2, NadD inh 10, SENP1 FRET inh -2, B2AR ag 29, ABHD5 PLIN5 PPI 55*, ABHD5-PLIN5 conf 25* and HNF4 split-luc 27*.
Screening CC1=CC(C)(C)Nc2ccc(OC(=O)c3ccco3)cc21 returned GRK2 inh 1, NadD inh -3, SENP1 FRET inh -44, B2AR ag 12, ABHD5 PLIN5 PPI 67*, ABHD5-PLIN5 conf 91* and HNF4 split-luc 91*.
